In ChEMBL document CHEMBL3091303, “1,3-Dialkyl-substituted tetrahydropyrimido[1,2-f]purine-2,4-diones as multiple target drugs for the potential treatment of neurodegenerative diseases” (Bioorg Med Chem, 2013):

Columns and labels:
[1] = target: T1, Adenosine receptor A3 (Homo sapiens) (UniProt P0DMS8); assay: Displacement of [3H]PSB-11 from human adenosine A3 receptor expressed in CHO cells relative to control; format: cell-based; set-up: concentration or dose not given beside the values; details: concentration not given here
T1 sequence (whole entry): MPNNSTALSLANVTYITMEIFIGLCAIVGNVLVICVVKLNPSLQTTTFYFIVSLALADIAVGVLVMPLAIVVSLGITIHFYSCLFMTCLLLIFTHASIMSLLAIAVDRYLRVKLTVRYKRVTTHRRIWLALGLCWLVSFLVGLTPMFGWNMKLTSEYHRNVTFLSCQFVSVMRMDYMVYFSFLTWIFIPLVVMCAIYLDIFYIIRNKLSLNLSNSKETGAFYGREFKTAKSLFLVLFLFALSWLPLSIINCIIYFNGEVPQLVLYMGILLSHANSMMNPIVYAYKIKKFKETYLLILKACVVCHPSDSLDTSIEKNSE

Adenosine receptor A3 [2] = target: T2, Adenosine receptor A3 (Homo sapiens, UniProt P0DMS8); assay: Displacement of [3H]PSB-11 from human adenosine A3 receptor expressed in CHO cells; format: cell-based
T2 sequence (P0DMS8 whole entry): T1 sequence (whole entry)

[3] = target: T3, Adenosine receptor A1 (Rattus norvegicus) (UniProt P25099); assay: Displacement of [3H]CCPA from adenosine A1 receptor in rat brain cortex relative to control; format: tissue-based; set-up: concentration or dose not given beside the values; details: concentration not given here
T3 sequence (whole entry): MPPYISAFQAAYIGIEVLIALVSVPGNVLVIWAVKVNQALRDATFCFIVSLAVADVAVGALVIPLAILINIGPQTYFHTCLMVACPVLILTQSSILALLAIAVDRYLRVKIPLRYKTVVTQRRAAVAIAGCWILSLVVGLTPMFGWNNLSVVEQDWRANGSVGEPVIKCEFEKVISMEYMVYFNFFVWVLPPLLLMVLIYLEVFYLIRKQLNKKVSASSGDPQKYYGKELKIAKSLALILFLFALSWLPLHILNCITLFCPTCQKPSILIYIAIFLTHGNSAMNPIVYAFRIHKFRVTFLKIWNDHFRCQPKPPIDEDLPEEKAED
In short: (§1)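 Radioligand binding to rat A1 receptors in rat brain cortical membrane preparations. Values are given as Ki, or as % inhibition of radioligand binding at the indicated concentration.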

Adenosine receptor A2b [4] = target: T4, Adenosine receptor A2b (Homo sapiens, UniProt P29275); assay: Displacement of [3H]PSB-603 from human adenosine A2B receptor
T4 sequence (P29275 whole entry): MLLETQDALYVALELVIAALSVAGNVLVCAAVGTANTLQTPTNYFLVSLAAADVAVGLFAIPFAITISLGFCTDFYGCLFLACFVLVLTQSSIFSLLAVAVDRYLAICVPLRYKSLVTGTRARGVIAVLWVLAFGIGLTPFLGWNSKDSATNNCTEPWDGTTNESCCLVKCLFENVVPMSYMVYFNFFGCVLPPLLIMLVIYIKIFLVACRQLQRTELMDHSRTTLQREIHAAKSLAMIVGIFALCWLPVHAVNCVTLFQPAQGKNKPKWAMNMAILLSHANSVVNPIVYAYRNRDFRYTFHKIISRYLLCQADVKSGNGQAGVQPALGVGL

Adenosine receptor A2a [5] = target: T5, Adenosine receptor A2a (Rattus norvegicus, UniProt P30543); assay: Displacement of [3H]MSX-2 from adenosine A2A receptor in rat brain striatum; format: tissue-based
Adenosine receptor A1 [6] = target: T6, Adenosine receptor A1 (Rattus norvegicus, UniProt P25099); assay: Displacement of [3H]CCPA from adenosine A1 receptor in rat brain cortex; format: tissue-based; in short: as §1
T6 sequence (P25099 whole entry): T3 sequence (whole entry)

[7] = target: T7, Amine oxidase [flavin-containing] B (Homo sapiens, UniProt P27338); assay: Inhibition of human MAO-B
T7 sequence (P27338 whole entry): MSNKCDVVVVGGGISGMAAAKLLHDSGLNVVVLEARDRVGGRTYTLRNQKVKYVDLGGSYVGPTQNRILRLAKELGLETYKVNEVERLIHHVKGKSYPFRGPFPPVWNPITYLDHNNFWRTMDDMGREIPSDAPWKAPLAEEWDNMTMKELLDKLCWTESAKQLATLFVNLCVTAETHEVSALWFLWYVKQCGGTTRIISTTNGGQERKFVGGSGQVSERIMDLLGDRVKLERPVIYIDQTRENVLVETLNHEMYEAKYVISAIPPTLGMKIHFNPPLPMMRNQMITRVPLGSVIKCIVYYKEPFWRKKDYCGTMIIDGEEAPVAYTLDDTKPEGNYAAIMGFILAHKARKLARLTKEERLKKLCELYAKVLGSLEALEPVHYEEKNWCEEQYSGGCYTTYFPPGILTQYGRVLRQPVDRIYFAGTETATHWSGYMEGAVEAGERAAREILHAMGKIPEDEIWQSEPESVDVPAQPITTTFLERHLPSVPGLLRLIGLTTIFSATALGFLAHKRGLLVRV

[8] = target: T8, MAO-A (amine oxidase [flavin-containing] A) (Homo sapiens, UniProt P21397); assay: Inhibition of human MAO-A at 10 uM relative to control
T8 sequence (P21397 whole entry): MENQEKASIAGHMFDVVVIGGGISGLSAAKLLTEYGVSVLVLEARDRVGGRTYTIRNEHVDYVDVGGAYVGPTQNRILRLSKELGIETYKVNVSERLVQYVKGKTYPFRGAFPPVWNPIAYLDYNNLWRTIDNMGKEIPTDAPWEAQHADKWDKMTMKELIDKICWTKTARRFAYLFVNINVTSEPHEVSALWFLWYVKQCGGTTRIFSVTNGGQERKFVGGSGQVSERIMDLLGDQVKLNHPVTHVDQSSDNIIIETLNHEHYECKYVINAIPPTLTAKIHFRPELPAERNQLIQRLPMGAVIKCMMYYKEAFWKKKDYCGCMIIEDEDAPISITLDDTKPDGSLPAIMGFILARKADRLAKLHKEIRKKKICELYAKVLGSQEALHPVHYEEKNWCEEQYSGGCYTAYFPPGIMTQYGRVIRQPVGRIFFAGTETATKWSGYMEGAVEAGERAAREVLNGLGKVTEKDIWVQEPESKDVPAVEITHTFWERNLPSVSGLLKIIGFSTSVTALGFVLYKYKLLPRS
In short: (§2)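 Human MAO-A and MAO-B inhibition, screened first at a test concentration of 10 µM.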

[9] = target: T9, MAO-B (amine oxidase [flavin-containing] B) (Homo sapiens, UniProt P27338); assay: Inhibition of human MAO-B at 10 uM relative to control; in short: as §2
T9 sequence (P27338 whole entry): T7 sequence (P27338 whole entry)

[10] = target: Adenosine receptor A2a (Rattus norvegicus) (UniProt P30543); assay: Displacement of [3H]MSX-2 from adenosine A2A receptor in rat brain striatum relative to control; format: tissue-based; set-up: concentration or dose not given beside the values; details: concentration not given here
In short: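 Radioligand binding to rat A2A receptors in rat brain striatal membrane preparations, reported as % inhibition of radioligand binding at the indicated concentration.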

[11] = target: T10, Amine oxidase [flavin-containing] A (Homo sapiens, UniProt P21397); assay: Inhibition of human MAO-A; in short: as §2
T10 sequence (P21397 whole entry): T8 sequence (P21397 whole entry)

[12] = target: T11, Adenosine receptor A2b (Homo sapiens) (UniProt P29275); assay: Displacement of [3H]PSB-603 from human adenosine A2B receptor relative to control; set-up: concentration or dose not given beside the values; details: concentration not given here
T11 sequence (whole entry): T4 sequence (P29275 whole entry)

[13] = Ratio of Ki for human adenosine A1 receptor to Ki for adenosine A1 receptor in rat brain cortex; format: tissue-based
Adenosine receptor A1 [14] = target: T12, Adenosine receptor A1 (Homo sapiens, UniProt P30542); assay: Displacement of [3H]CCPA from human adenosine A1 receptor expressed in CHO cells; format: cell-based
T12 sequence (P30542 whole entry): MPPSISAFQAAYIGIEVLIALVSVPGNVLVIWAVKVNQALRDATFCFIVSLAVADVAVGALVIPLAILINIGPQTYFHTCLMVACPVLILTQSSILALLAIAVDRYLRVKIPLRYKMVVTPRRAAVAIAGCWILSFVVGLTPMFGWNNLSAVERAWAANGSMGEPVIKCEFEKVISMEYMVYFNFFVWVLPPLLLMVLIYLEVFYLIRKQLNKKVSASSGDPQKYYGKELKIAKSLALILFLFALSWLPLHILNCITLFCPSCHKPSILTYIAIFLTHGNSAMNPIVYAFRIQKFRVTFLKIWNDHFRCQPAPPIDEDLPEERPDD
In short: (§3)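 Radioligand binding to human receptors recombinantly expressed in Chinese hamster ovary (CHO) cells. Results are Ki, or % inhibition of radioligand binding at the indicated concentration.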

Adenosine receptor A1 [15] = target: T6, Adenosine receptor A1; assay: Binding affinity to rat adenosine A1 receptor
Adenosine receptor A2a [16] = target: T5, Adenosine receptor A2a; assay: Binding affinity to rat adenosine A2A receptor
Adenosine receptor A3 [17] = target: T13, Adenosine receptor A3 (Rattus norvegicus, UniProt P28647); assay: Binding affinity to rat adenosine A3 receptor
T13 sequence (P28647 whole entry): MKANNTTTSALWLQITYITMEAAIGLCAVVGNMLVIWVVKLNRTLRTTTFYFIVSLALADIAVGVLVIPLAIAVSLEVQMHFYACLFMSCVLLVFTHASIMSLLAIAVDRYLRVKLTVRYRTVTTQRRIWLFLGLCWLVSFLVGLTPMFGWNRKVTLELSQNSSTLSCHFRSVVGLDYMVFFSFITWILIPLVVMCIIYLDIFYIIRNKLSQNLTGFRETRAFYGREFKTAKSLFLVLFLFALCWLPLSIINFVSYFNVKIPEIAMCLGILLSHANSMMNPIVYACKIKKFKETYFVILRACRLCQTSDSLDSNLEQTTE

[18] = target: T14, Adenosine receptor A1 (Homo sapiens) (UniProt P30542); assay: Displacement of [3H]CCPA from human adenosine A1 receptor expressed in CHO cells relative to control; format: cell-based; details: concentration not given here; in short: as §3
T14 sequence (whole entry): T12 sequence (P30542 whole entry)

Adenosine receptor A2a [19] = target: T15, Adenosine receptor A2a (Homo sapiens, UniProt P29274); assay: Displacement of [3H]MSX-2 from human adenosine A2A receptor expressed in CHO cells; format: cell-based; in short: as §3
Adenosine receptor A2a [20] = target: T15, Adenosine receptor A2a; assay: Binding affinity to human adenosine A2A receptor
[21] = system: Adenosine receptor A1/A2A (Homo sapiens); assay: Selectivity ratio of Ki for human adenosine A1 receptor to Ki for human adenosine A2A receptor
Rattus norvegicus = species on record: Rattus norvegicus; assay: Selectivity ratio of Ki for adenosine A2A receptor in rat brain striatum to Ki for adenosine A1 receptor in rat brain cortex; format: tissue-based
Adenosine receptor A2b [22] = target: T4, Adenosine receptor A2b; assay: Binding affinity to human adenosine A2B receptor
Adenosine receptor A3 [23] = target: T2, Adenosine receptor A3; assay: Binding affinity to human adenosine A3 receptor
Adenosine receptor A1 [24] = target: T12, Adenosine receptor A1; assay: Binding affinity to human adenosine A1 receptor

T15 sequence (P29274 whole entry): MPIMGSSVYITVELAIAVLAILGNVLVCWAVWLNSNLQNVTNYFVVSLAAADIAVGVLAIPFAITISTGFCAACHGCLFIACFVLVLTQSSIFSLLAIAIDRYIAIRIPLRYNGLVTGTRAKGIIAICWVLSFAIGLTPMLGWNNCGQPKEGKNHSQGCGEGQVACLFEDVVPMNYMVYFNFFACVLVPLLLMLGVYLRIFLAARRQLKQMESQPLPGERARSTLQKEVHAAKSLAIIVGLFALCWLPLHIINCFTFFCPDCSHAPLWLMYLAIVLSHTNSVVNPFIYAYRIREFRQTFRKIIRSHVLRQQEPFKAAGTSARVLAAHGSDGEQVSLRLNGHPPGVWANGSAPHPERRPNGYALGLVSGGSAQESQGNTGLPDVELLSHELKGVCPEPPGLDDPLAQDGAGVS
T5 sequence (P30543 whole entry): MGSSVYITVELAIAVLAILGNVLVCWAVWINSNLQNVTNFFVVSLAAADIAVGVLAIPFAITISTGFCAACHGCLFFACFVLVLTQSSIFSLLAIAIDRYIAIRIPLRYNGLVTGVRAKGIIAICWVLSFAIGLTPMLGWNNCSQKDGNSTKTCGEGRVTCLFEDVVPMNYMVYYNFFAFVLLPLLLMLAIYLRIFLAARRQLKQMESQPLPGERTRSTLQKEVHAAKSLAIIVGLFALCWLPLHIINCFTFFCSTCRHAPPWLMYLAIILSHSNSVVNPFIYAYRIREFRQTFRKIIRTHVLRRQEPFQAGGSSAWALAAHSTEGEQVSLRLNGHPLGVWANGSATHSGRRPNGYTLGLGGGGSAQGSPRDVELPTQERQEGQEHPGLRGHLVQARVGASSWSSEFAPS
Adenosine receptor A2a (Rattus norvegicus), sequence (P30543 whole entry): as above

inhibition [1]	Ki (Adenosine receptor A3 [2])	inhibition [3]	Ki (Adenosine receptor A2b [4])	Ki (Adenosine receptor A2a [5])	Ki (Adenosine receptor A1 [6])	IC50 [7]	inhibition at 10 µM [8]	inhibition at 10 µM [9]	IC50 [11]	inhibition [12]	Ki (Adenosine receptor A1 [14])	inhibition [18]	Ki (Adenosine receptor A2a [19])	SMILES	also measured
24%	> 1 µM	0%	> 1000 nM	> 10000 nM	> 1500 nM	2.2 µM	13%	60%	> 10 µM	-7%				Cn1c(=O)c2c(nc3n2CCCN3CC(=O)N2CCN(c3ccc(Cl)cc3)CC2)n(C)c1=O	inhibition [10]: 39%
20%	> 1 µM		> 1000 nM	3030 nM	469 nM	> 10 µM		36%		8%	9.49 µM			C#CCn1c(=O)c2c(nc3n2CCCN3c2cccc(OC)c2)n(C)c1=O	Ratio Ki [13]: > 10
	> 10 µM			5600 nM	11000 nM	> 10 µM	3%		> 10 µM					C#CCn1c(=O)c2c(ncn2C)n(C)c1=O	Ki (Adenosine receptor A1 [15]): 11 µM; Ki (Adenosine receptor A2a [16]): 5600 nM; Ki (Adenosine receptor A3 [17]): > 10 µM
15%	> 10 µM	47%	> 1000 nM	1210 nM	≥ 25000 nM	10 µM	6%	6%	> 10 µM	10%	10 µM	30%		Cn1c(=O)c2c(nc3n2CCCN3c2ccc(Cl)cc2)n(C)c1=O	
													5.38 nM	C#CCn1c(=O)c2c(nc(/C=C/c3cccc(OC)c3)n2C)n(CCCO)c1=O	Ki (Adenosine receptor A2a [20]): 5.38 nM
34%	> 10 µM		3860 nM	932 nM	313 nM	10 µM		46%			> 10 µM	21%	284 nM	C#CCn1c(=O)c2c(nc3n2CCCN3c2cccc(Br)c2)n(C)c1=O	Ratio Ki [21]: > 35; Ratio Ki (Rattus norvegicus): 3
10%	> 1 µM		> 1000 nM	827 nM	632 nM	> 10 µM		2%		3%	11.6 µM		1200 nM	C#CCn1c(=O)c2c(nc3n2CCCN3CCc2ccccc2)n(C)c1=O	Ratio Ki [13]: 18
	15.2 µM		> 1000 nM	802 nM	432 nM	0.344 µM	2%		> 10 µM	10%	> 10 µM	21%	2030 nM	Cn1c(=O)c2c(nc3n2CCCN3Cc2cccc(Cl)c2)n(C)c1=O	
36%	> 10 µM	27%	> 1000 nM	7230 nM	> 25000 nM	0.218 µM	14%		> 10 µM	1%	> 10 µM	29%		Cn1c(=O)c2c(nc3n2CCCN3Cc2ccc(Cl)cc2)n(C)c1=O	
	13.3 µM		10000 nM		> 25000 nM						16.7 µM		1180 nM	Cn1c(=O)c2c(nc3n2CCCN3c2ccc(F)cc2)n(C)c1=O	Ki (Adenosine receptor A1 [15]): > 25 µM; Ki (Adenosine receptor A2a [20]): 1880 nM; Ki (Adenosine receptor A2b [22]): 10 µM; Ki (Adenosine receptor A2a [16]): 147 nM; Ki (Adenosine receptor A3 [23]): 13.3 µM; Ki (Adenosine receptor A1 [24]): 16.7 µM
